Experimental data as given in ChEMBL document CHEMBL1157562, “Piperazinyl glutamate pyridines as potent orally bioavailable P2Y12 antagonists for inhibition of platelet aggregation” (J Med Chem, 2010).

Columns and labels:
[1] = Antiplatelet aggregation activity against adenosine diphosphate-induced human platelet rich plasma assessed as inhibition of platelet aggregation by turbidimetric method; format: functional; conditions: Homo sapiens, Platelet, Plasma
Summary of the method: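 Human PRP, prepared by two-step centrifugation and adjusted to 330 000 platelets/μL with PPP. Compound was preincubated 5 min at 37 °C in 0.5% DMSO, then 20 μM ADP was added. OD626 was read kinetically for 15 min at 37 °C with mixing between reads.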

[2] = Volume of distribution at steady state in Sprague-Dawley rat at 2 mg/kg, iv and 5 mg/kg, po; format: ADME, organism-based; conditions: in vivo, read-out: Vdss
Summary of the method: (§1)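 Rats received 2 mg/kg iv infusion or 5 mg/kg po, in 50% PEG400/40% PBS/10% ethanol.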

[3] = Clearance in Sprague-Dawley rat at 2 mg/kg, iv and 5 mg/kg, po; format: ADME, organism-based; conditions: in vivo; summary of the method: as §1
[4] = Half life in Sprague-Dawley rat at 2 mg/kg, iv and 5 mg/kg, po; format: ADME, organism-based; conditions: in vivo; summary of the method: as §1
[5] = target: P2Y purinoceptor 12 (Homo sapiens, UniProt Q9H244); experiment: Displacement of [33P]ADP from human recombinant P2Y12 receptor expressed in CHO cells; format: cell-based
Chain of P2Y purinoceptor 12 (Q9H244 whole entry): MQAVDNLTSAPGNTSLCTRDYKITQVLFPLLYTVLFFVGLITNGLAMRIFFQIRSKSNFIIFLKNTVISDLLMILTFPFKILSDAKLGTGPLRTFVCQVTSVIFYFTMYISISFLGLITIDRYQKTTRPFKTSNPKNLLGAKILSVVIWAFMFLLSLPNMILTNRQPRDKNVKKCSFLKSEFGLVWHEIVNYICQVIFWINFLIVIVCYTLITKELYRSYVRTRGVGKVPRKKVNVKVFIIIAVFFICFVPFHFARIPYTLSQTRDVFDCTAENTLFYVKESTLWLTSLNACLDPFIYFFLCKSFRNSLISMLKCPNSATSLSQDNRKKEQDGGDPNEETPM
Summary of the method: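 Washed membranes from CHO cells expressing synthetic human P2Y12, incubated 1 h at room temperature with 0.2 nM 33P-MeSADP in 50 mM Tris/100 mM NaCl/1 mM EDTA. Compound was tested as a 7-point 3-fold series in triplicate. Nonspecific binding was defined with 300 nM 2-MeSADP, followed by filtration.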

[6] = tested on: Platelet; experiment: Relative potency, ratio of IC50 for drug to IC50 for AZD-6140 for platelet aggregation in human platelet rich plasma; format: functional

SMILES | IC50 [1] [nM] | Vd [2] [L/kg] | clearance [3] [mL/min/kg] | half-life [4] [min] | Ki [5] [nM] | Ratio IC50 [6]
CCOC(=O)N1CCN(C(=O)[C@H](CCC(=O)O)NC(=O)c2cc(N3CCCCC3)cc(-c3ccccc3)n2)CC1 | 29000 | 1.3 | 34 | 24 | 112 | 34
CCCCCOC(=O)N1CCN(C(=O)[C@H](CCC(=O)O)NC(=O)c2cc(N3CCC(N4CCCC4)CC3)cc(-c3ccccc3)n2)CC1 | 1200 | 7.3 | 52 | 96 | 9 | 0.57
CCCCCOC(=O)N1CCN(C(=O)[C@H](CCC(=O)O)NC(=O)c2cc(OC(=O)N3CCCC3)cc(-c3ccccc3)n2)CC1 | 1800 | 2.3 | 46 | 36 | 7.7 | 1
CCCCCOC(=O)N1CCN(C(=O)[C@H](CCC(=O)O)NC(=O)c2cc(OC3CCN(CCOC)CC3)cc(-c3ccccc3)n2)CC1 | 1700 | 5.2 | 94 | 38.4 | 9.9 | 1.7
CCCCCOC(=O)N1CCN(C(=O)[C@H](CCC(=O)O)NC(=O)c2cc(N3CCC(CN(C)C)CC3)cc(-c3ccccc3)n2)CC1 | – | 2.1 | 92 | 18 | – | 1.3
CCOC(=O)N1CCN(C(=O)[C@H](CCC(=O)O)NC(=O)c2cc(O)cc(-c3ccccc3)n2)CC1 | 24000 | – | – | – | 62 | 41
CCCCCOC(=O)N1CCN(C(=O)[C@H](CCC(=O)O)NC(=O)c2cc(C(=O)N(C)CC)cc(-c3ccccc3)n2)CC1 | 580 | – | – | – | 2.6 | 1.3
CCCCCOC(=O)N1CCN(C(=O)[C@H](CCC(=O)O)NC(=O)c2cc(NC(=O)OCCCN)cc(-c3ccccc3)n2)CC1 | 5700 | – | – | – | 1.9 | 3.9
CCCCCOC(=O)N1CCN(C(=O)[C@H](CCC(=O)O)NC(=O)c2cc(C(N)=O)cc(-c3ccccc3)n2)CC1 | 8900 | – | – | – | 7.5 | 9
CCCCOC(=O)N1CCN(C(=O)[C@H](CCC(=O)O)NC(=O)c2cc(OCC3CCN(S(=O)(=O)CC)CC3)cc(-c3ccccc3)n2)CC1 | 3000 | – | – | – | 5.3 | 2.8
CCCCCOC(=O)N1CCN(C(=O)[C@H](CCC(=O)O)NC(=O)c2cc(C(=O)N(C)C)cc(-c3ccccc3)n2)CC1 | 1100 | – | – | – | 2.4 | 1
CCCCOC(=O)N1CCN(C(=O)[C@H](CCC(=O)O)NC(=O)c2cc(OC3CCN(S(=O)(=O)CC)CC3)cc(-c3ccccc3)n2)CC1 | 3300 | – | – | – | 7.6 | 3.1
CCCCCOC(=O)N1CCN(C(=O)[C@H](CCC(=O)O)NC(=O)c2cc(N3CCC(N4CCOCC4)CC3)cc(-c3ccccc3)n2)CC1 | 2000 | – | – | – | 10 | 0.95
CCCCCOC(=O)N1CCN(C(=O)[C@H](CCC(=O)O)NC(=O)c2cc(NC(=O)N3CCC(COC)CC3)cc(-c3ccccc3)n2)CC1 | 4500 | – | – | – | 43 | 5.2
CCCCOC(=O)N1CCN(C(=O)[C@H](CCC(=O)O)NC(=O)c2cc(OC3CCOCC3)cc(-c3ccccc3)n2)CC1 | 4100 | – | – | – | 10 | 6.3
CCCCCOC(=O)N1CCN(C(=O)[C@H](CCC(=O)O)NC(=O)c2cc(NC(=O)OCC3CCNCC3)cc(-c3ccccc3)n2)CC1 | 5800 | – | – | – | 1.7 | 3.7
CCCCOC(=O)N1CCN(C(=O)[C@H](CCC(=O)O)NC(=O)c2cc(N3CCOCC3)cc(-c3ccccc3)n2)CC1 | 7200 | – | – | – | 3.3 | 11
CCCCCOC(=O)N1CCN(C(=O)[C@H](CCC(=O)O)NC(=O)c2cc(C(=O)NCC)cc(-c3ccccc3)n2)CC1 | 9700 | – | – | – | 13 | 13
CCCCOC(=O)N1CCN(C(=O)[C@H](CCC(=O)O)NC(=O)c2cc(OCCCCO)cc(-c3ccccc3)n2)CC1 | 4500 | – | – | – | 4.9 | 6.7
CCCCCOC(=O)N1CCN(C(=O)[C@H](CCC(=O)O)NC(=O)c2cc(NC(=O)C(F)(F)F)cc(-c3ccccc3)n2)CC1 | 8200 | – | – | – | 9.1 | 8.2
CCCCCOC(=O)N1CCN(C(=O)[C@H](CCC(=O)O)NC(=O)c2cc(C(=O)N(C)CCCC)cc(-c3ccccc3)n2)CC1 | 1800 | – | – | – | 5.8 | 3.3
CCCCOC(=O)N1CCN(C(=O)[C@H](CCC(=O)O)NC(=O)c2cc(OC3CCNC3)cc(-c3ccccc3)n2)CC1 (stereo partly drawn) | 2600 | – | – | – | 3.7 | 1.3
CCCCOC(=O)N1CCN(C(=O)[C@H](CCC(=O)O)NC(=O)c2cc(OCC3CCCCN3)cc(-c3ccccc3)n2)CC1 (stereo partly drawn) | 1800 | – | – | – | 11 | 2
CCCCCOC(=O)N1CCN(C(=O)[C@H](CCC(=O)O)NC(=O)c2cc(OC(=O)N(C)C)cc(-c3ccccc3)n2)CC1 | 2900 | – | – | – | 5.5 | 1.7
CCCCOC(=O)N1CCN(C(=O)[C@H](CCC(=O)O)NC(=O)c2cc(OCC3CCN(C(=O)C(F)(F)F)CC3)cc(-c3ccccc3)n2)CC1 | 3000 | – | – | – | 10 | 2.8
CCCCCCOC(=O)N1CCN(C(=O)[C@H](CCC(=O)O)NC(=O)c2cc(OCCO)cc(-c3ccccc3)n2)CC1 | 21000 | – | – | – | 18 | 13

More lines, in order of falling IC50 [1], values ahead:

IC50 [1] [nM] | Vd [2] [L/kg] | clearance [3] [mL/min/kg] | half-life [4] [min] | Ki [5] [nM] | SMILES | Ratio IC50 [6]
31000 | – | – | – | 28 | CCOC(=O)N1CCN(C(=O)[C@H](CCC(=O)O)NC(=O)c2cc(OCc3ccccc3)cc(-c3ccccc3)n2)CC1 | 42
5500 | – | – | – | 9.2 | CCCCCOC(=O)N1CCN(C(=O)[C@H](CCC(=O)O)NC(=O)c2cc(NC(=O)N3CCC(OC)CC3)cc(-c3ccccc3)n2)CC1 | 6.1
5300 | – | – | – | 5.1 | CCCCCOC(=O)N1CCN(C(=O)[C@H](CCC(=O)O)NC(=O)c2cc(OC3CCN(S(=O)(=O)CC)CC3)cc(-c3ccccc3)n2)CC1 | 5
5000 | – | – | – | 8.4 | CCCCCOC(=O)N1CCN(C(=O)[C@H](CCC(=O)O)NC(=O)c2cc(CCCOC)cc(-c3ccccc3)n2)CC1 | 6.6
4600 | – | – | – | 6.1 | CCCCCOC(=O)N1CCN(C(=O)[C@H](CCC(=O)O)NC(=O)c2cc(C(=O)NCCCOC)cc(-c3ccccc3)n2)CC1 | 12
3900 | – | – | – | 6.9 | CCCCOC(=O)N1CCN(C(=O)[C@H](CCC(=O)O)NC(=O)c2cc(OC3CCCNC3)cc(-c3ccccc3)n2)CC1 (stereo partly drawn) | 1.8
3200 | – | – | – | 3.6 | CCCCCOC(=O)N1CCN(C(=O)[C@H](CCC(=O)O)NC(=O)c2cc(CCCCO)cc(-c3ccccc3)n2)CC1 | 4.2
1900 | – | – | – | 3.8 | CCCCCOC(=O)N1CCN(C(=O)[C@H](CCC(=O)O)NC(=O)c2cc(CCCO)cc(-c3ccccc3)n2)CC1 | 2.6
1800 | – | – | – | 5 | CCCCCOC(=O)N1CCN(C(=O)[C@H](CCC(=O)O)NC(=O)c2cc(OC3CCN(C)CC3)cc(-c3ccccc3)n2)CC1 | 1.8
1800 | – | – | – | 2.4 | CCCCCOC(=O)N1CCN(C(=O)[C@H](CCC(=O)O)NC(=O)c2cc(N3CCC(CO)CC3)cc(-c3ccccc3)n2)CC1 | 6.3
1300 | – | – | – | 1.3 | CCCCCOC(=O)N1CCN(C(=O)[C@H](CCC(=O)O)NC(=O)c2cc(OCC3CCN(C(C)=O)CC3)cc(-c3ccccc3)n2)CC1 | 1.8
1000 | – | – | – | 6.5 | CCCCCOC(=O)N1CCN(C(=O)[C@H](CCC(=O)O)NC(=O)c2cc(N3CCC(NC)CC3)cc(-c3ccccc3)n2)CC1 | 1.1
910 | – | – | – | 3.5 | CCCCOC(=O)N1CCN(C(=O)[C@H](CCC(=O)O)NC(=O)c2cc(N3CCC(N)CC3)cc(-c3ccccc3)n2)CC1 | 1.2
880 | – | – | – | 10 | CCCCOC(=O)N1CCN(C(=O)[C@H](CCC(=O)O)NC(=O)c2cc(OC3CCN(C(C)C)CC3)cc(-c3ccccc3)n2)CC1 | 0.75
530 | – | – | – | 5.8 | CCCCCOC(=O)N1CCN(C(=O)[C@H](CCC(=O)O)NC(=O)c2cc(C(=O)N3CCN(C)CC3)cc(-c3ccccc3)n2)CC1 | 0.72
410 | – | – | – | 4.5 | CCCCOC(=O)N1CCN(C(=O)[C@H](CCC(=O)O)NC(=O)c2cc(OCC3CCN(C(C)C)CC3)cc(-c3ccccc3)n2)CC1 | 0.33
350 | – | – | – | 11 | CCCCCOC(=O)N1CCN(C(=O)[C@H](CCC(=O)O)NC(=O)c2cc(C(=O)N(C)C3CCN(C)CC3)cc(-c3ccccc3)n2)CC1 | 0.83
330 | 6.9 | 130 | 36 | 5.3 | CCCCCOC(=O)N1CCN(C(=O)[C@H](CCC(=O)O)NC(=O)c2cc(OCC3CCN(C)CC3)cc(-c3ccccc3)n2)CC1 | 0.62
